The text below walks through data of publication PMC4364388 (Biochimica et biophysica acta, 2015).

For series [1], the target named is T1, rat UT-A1 (Rattus norvegicus, UniProt Q62668).
T1 sequence (Q62668 1-929): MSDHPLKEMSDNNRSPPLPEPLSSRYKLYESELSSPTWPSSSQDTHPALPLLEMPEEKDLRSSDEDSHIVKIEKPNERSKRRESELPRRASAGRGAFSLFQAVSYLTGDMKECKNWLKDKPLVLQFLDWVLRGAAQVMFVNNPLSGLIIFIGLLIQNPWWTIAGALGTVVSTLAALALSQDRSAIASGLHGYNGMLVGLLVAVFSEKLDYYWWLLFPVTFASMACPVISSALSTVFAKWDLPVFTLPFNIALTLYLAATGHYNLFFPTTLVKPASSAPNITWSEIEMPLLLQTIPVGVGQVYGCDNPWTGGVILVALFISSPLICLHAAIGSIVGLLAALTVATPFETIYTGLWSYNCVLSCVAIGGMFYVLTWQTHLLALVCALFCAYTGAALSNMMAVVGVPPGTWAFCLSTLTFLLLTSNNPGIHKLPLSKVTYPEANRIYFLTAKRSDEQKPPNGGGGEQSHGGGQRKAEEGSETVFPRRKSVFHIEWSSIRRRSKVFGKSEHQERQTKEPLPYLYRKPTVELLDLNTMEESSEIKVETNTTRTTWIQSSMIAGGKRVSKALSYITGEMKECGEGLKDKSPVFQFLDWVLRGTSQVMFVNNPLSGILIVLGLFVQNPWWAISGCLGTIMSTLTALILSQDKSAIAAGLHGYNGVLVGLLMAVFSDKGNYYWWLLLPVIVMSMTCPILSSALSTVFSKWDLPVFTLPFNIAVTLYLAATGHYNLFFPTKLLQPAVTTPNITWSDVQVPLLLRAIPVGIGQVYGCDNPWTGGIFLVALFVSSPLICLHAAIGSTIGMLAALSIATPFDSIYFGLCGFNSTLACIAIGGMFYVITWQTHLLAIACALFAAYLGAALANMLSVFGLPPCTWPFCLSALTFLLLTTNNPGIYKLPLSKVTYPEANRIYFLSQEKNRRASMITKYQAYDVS
Put plainly: UT-A1 inhibition assay. It is filed as cell-based. As to conditions: for IC50: UT-A1 IC50, MDCK cells expressing rat UT-A1, YFP and AQP1, 20 min incubation; for Selectivity for UT-A1 vs. UT-B inhibition: comparison of IC50 values for UT-A1 and UT-B.

The target of series [2] is T2, rat UT-B (Rattus norvegicus, UniProt P97689).
T2 sequence (P97689 1-384): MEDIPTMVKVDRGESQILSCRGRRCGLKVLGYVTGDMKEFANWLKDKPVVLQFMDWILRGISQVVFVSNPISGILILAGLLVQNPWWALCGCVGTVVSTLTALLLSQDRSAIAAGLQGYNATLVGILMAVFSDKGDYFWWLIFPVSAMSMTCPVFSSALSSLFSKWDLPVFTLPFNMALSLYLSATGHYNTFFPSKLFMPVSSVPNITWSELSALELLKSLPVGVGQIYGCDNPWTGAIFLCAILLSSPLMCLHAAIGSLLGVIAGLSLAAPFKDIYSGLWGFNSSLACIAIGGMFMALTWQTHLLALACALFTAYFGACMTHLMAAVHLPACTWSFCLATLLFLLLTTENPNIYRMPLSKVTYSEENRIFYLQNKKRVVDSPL
Nature of the series: UT-B inhibition, erythrocyte lysis assay. To be noted: for IC50: 15 min incubation. It is filed as cell-based.

A short description of series [3]: Water solubility. It is filed as physicochemical.
Series [4] has as its target T1, rat UT-A1. As to conditions: read-out: UT-A1 IC50; earlier finding; cited from earlier work.
Series [5] deals with T2, rat UT-B. To be noted: read-out: UT-B IC50; earlier finding; cited from earlier work.
The subject of series [6] is rats. To be noted: listed as DMTU; cited from earlier work.
The target of series [7] is T1, rat UT-A1. Put plainly: Functional studies of UT-A1 inhibition. It is filed as cell-based. The procedure, abridged:
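MDCK cells stably co-expressing rat UT-A1, YFP-H148Q/V163S and human AQP1 were plated 24 h before assay. Reversibility: 15 min with 0.2 mM test compound, two PBS washes, then assay. Kinetics: 0.2 mM added at varied times before assay. Urea dependence: concentration-response at 80–1,600 mM urea gradients. Read-out was YFP fluorescence 7 s after urea addition, normalised to negative and positive controls.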

Series [8] deals with MDCK cells. Nature of the series: Cytotoxicity to MDCK cells. In kind it is cell-based, canine. As to conditions: at solubility limit.
Where [9] appears, read: UT-B IC50, rat erythrocyte lysis assay.
[10] abbreviates: read-out: UT-B IC50, rat erythrocyte lysis assay.

Values after ≈ are worked out from the molar mass of the structure shown. Values joined by “and” are separate entries in the source; they are usually repeats but may differ in a detail not shown here. Equal values may be shown once. Read-outs that look alike come from different tables or passages of the source.

Regarding `NC(=S)Nc1ccc(Cl)c(Cl)c1` [Compound 21, 3,4-dichlorophenylthiourea], the figures for the IC50 in series [1] and in series [2] (setting [9]) were 1.5 ± 0.4 mM and 0.4 ± 0.1 mM, respectively.

Turning to `NC(=S)c1cccnc1` [Compound 27, thionicotinamide], the IC50 – broadly, the point on the concentration scale where inhibition reaches its midpoint – in series [1] is above 25 mM; in series [2] (setting [9]), 10 ± 2 mM.

In the case of `CNC(=S)NC` [Compound 1, N, N′-dimethylthiourea], the IC50 in series [2] (setting [10]) is 3.9 ± 0.6 mM; in series [4] it was 2 to 3 mM; in series [5] it was 2 to 3 mM. In series [3], this molecule yielded a Water solubility of 7900 mM. In series [3] (saline), this molecule showed a Solubility in saline above 50 mg/mL. For the same molecule, the Diuretic action entry in series [6] was “reduce urinary osmolality in rats and produce a salt-sparing diuresis”.

`NC(N)=S` [Compound 2]: the “UT-A1 inhibition activity (in words)” value in series [1] was “significant loss of UT-A1 and UT-B inhibition activity”. Moreover, the “UT-B inhibition activity (in words)” value in series [2] is “significant loss of UT-A1 and UT-B inhibition activity”. Moreover, the IC50 in series [2] (setting [10]) was above 25 mM.

Regarding `CNC(=O)NC` [Compound 3, dimethylurea], the “UT-A1 inhibition activity (in words)” value in series [1] is recorded as “loss of activity”. In addition, the “UT-B inhibition activity (in words)” value in series [2] is listed as “loss of activity”. The IC50 in series [2] (setting [10]) is 14 ± 2 mM.

Take `NC(=S)Nc1ccc([N+](=O)[O-])cc1` [Compound 18, 4-nitrophenylthiourea]: in series [1], 1.3 ± 0.3 mM corresponded to half-maximal inhibition (IC50) and the “Selectivity for UT-A1 vs. UT-B inhibition” value is given as “UT-A1 selective”. Also, the IC50 in series [2] (setting [9]) turned out to be 10 ± 1 mM.

`NC(=S)Nc1cccc([N+](=O)[O-])c1` [Compound 32, 3-nitrophenylthiourea]: in series [1], the “IC50 improvement relative to 18” value was around 6 fold; the IC50 is ~0.2 mM and 0.2 mM; the “Selectivity for UT-A1 vs. UT-B inhibition” value is on record as “non-selective”. For the same molecule, the IC50 in series [2] (setting [9]) is ~0.2 mM and 0.2 mM. Further, the “Kinetics of UT-A1 inhibition” value in series [7] (0.2 mM added at different times prior to assay) is “very rapid”. For the same molecule, in series [7] (0.2 mM, 15 min incubation, washed twice), the “Reversibility of UT-A1 inhibition” value is reported as “fully reversible”. The “Inhibition mechanism from urea concentration-dependence of IC50” value in series [7] (urea gradients 80 to 1,600 mM) is “competitive inhibition mechanism”. The solubility (usually how much of the substance goes into solution per volume) in series [3] (water) turned out to be 0.64 mM (≈ 126 µg/mL). For the same molecule, in series [8], the “Cytotoxicity to MDCK cells” value is reported as “no cytotoxicity”.

Turning to `NC(=S)Nc1ccccc1` [Compound 9, phenylthiourea], in series [1], the “UT-A1 inhibition activity (in words)” value is “potencies comparable to DMTU” and half-maximal inhibition (IC50) was put at 8.8 ± 0.3 mM. The “UT-B inhibition activity (in words)” value in series [2] is “potencies comparable to DMTU”. Further, in series [2] (setting [9]), the IC50 came to 14 ± 1 mM.

Take `NC(=S)c1ccncc1` [Compound 26, thioisonicotinamide]: the “Selectivity for UT-A1 vs. UT-B inhibition” value in series [1] is “selective for UT-B over UT-A1”. Further, in series [2] (setting [10]), the IC50 was 2.8 ± 0.5 mM.

For the molecule `NC(=S)c1ccncc1` [thioisonicotinamide], the “Selectivity for UT-A1 vs. UT-B inhibition” value in series [1] was “UT-B selective”. In addition, the IC50 in series [2] (setting [10]) worked out at 2.8 mM.

Take `CN(C)C(=S)N(C)C` [Compound 5, Tetramethylthiourea]: in series [1], the “UT-A1 inhibition activity (in words)” value was “inactive” and the IC50 was above 25 mM. Besides, the “UT-B inhibition activity (in words)” value in series [2] is “inactive”. In series [2] (setting [9]), this molecule yielded an IC50 above 25 mM.

As to cyclohexylthiourea [Compound 12], the “UT-A1 inhibition activity (in words)” value in series [1] was “potencies comparable to DMTU”. Moreover, the “UT-B inhibition activity (in words)” value in series [2] was “potencies comparable to DMTU”. Also, in series [2] (setting [10]), the IC50 was 5.2 ± 0.6 mM.
